We go through four compounds from publication PMC11962346 (Chemistry (Weinheim an Der Bergstrasse, Germany), 2025).

Structures are written as SMILES. *1 amine or outer side, *2 acyl side, *3 side chain or, on linkers, in order; H or OH if unused. Where a SMILES comes first, the peptide text is derived from it. Bridges are numbered along the chain shown (N, C = ends). The star is where a group is joined. X1 = CC(C)C[C@@H](CNC(=O)N1C[C@@H](SCCCCCC[*:1])C[C@H]1C(N)=O)NC(=O)NC[C@H](CC(C)C)N[*:2]; X4 = CC(C)C[C@@H](CNC(=O)N1CCC[C@H]1C(N)=O)NC(=O)NC[C@H](CC(C)C)N*; X2 = CC(C)C[C@@H](CNC(=O)N[C@@H](C)CNC(=O)N1CCC[C@H]1C(N)=O)N*

By IC50 is commonly meant the concentration that inhibits the measured activity by half. Lower therefore signals greater potency. The term inhibition denotes the relative decrease from the control value, in per cent.

One test has as its target T1, p53‐hDMX interaction (Homo sapiens, UniProt O15151).
T1 sequence (O15151 1-490): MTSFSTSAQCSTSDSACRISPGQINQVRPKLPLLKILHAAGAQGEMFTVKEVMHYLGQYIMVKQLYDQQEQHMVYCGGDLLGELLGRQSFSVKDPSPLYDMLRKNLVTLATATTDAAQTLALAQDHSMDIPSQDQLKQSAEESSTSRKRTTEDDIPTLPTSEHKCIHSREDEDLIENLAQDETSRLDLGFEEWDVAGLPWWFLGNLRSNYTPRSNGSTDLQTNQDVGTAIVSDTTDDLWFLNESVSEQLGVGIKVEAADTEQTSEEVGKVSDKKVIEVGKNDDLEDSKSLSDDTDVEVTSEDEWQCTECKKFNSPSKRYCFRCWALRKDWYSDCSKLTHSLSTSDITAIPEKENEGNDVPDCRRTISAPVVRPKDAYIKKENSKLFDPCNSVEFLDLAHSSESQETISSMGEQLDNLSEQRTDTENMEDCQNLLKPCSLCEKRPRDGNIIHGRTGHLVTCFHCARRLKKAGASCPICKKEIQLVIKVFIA
The test can be described thus: TR-FRET. Format: binding. The conditions noted are these: for IC50: IC50±SEM hDMX, 9-point curves in duplicates; for inhibition at 0.1 µM: read-out: Inhibition at 100 nM (%) hDMX. A general note: TR-FRET usually uses a lanthanide donor and a delayed reading to cut background.

A further test has as its target p53‐hDM2 interaction (Homo sapiens, UniProt Q00987). The test can be described thus: TR-FRET. Format: binding. The conditions noted are these: for IC50: IC50±SEM hDM2, 9-point curves in duplicates; for inhibition at 0.1 µM: read-out: Inhibition at 100 nM (%) hDM2.
The test system of a further test is p53wt HCT116 cells. The test can be described thus: Western blot of p53 protein levels. In kind it is cell-based, human. To be noted: 6 hours treatment, 0.1 to 40 µM. Summed up:
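p53wt HCT116 cells in exponential growth, seeded one day ahead, were exposed to test compound for 6 h without serum, then lysed in RIPA. SDS-PAGE, wet transfer to nitrocellulose, 5% BSA/TBS-T block 1 h RT. Anti-p53 and anti-GAPDH overnight at 4 °C, infrared anti-mouse secondary 1.5 h RT. Positive control was a reference hDM2 inhibitor. Three independent biological replicates.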
For orientation: A western blot detects proteins with antibodies after separation by electrophoresis.

Test [1] has as its system HCT116 cells. The test can be described thus: MTS cell viability assay. In kind it is cell-based, human. The conditions noted are these: 3 days of incubation. In a few lines:
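HCT116 cells (passages 47–50; DMEM, 10% heat-inactivated FCS, 37 °C, 5% CO₂) seeded at 3×10³ cells/well with test compound at various concentrations in serum-free medium for 8 h. Serum (10%) then added for 64 h more. MTS reagent added, absorbance read at 490 nm, % viability taken versus untreated cells. Two independent experiments, three technical replicates each.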

For test [2], the system named is HCT116 cells. The test can be described thus: RT-qPCR of p53 target genes p21 and hDM2. The conditions noted are these: 6 hours treatment, n=3. In kind it is cell-based, human. A general note: Quantitative PCR measures a nucleic acid by following its amplification.

p53‐hDM2 interaction, sequence (Q00987 whole entry): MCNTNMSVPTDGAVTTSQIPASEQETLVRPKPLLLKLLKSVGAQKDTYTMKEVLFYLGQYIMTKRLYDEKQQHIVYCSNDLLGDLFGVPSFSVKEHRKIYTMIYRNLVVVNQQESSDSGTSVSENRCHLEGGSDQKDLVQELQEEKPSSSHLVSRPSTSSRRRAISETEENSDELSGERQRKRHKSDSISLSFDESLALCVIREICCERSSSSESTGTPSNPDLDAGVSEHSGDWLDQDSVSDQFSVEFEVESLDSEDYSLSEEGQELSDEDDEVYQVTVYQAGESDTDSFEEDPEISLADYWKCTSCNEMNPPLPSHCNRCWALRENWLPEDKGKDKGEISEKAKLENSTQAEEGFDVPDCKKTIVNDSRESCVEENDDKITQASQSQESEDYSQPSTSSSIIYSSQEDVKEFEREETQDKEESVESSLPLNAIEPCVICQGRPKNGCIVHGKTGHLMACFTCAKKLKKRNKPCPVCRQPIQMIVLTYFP

Turning to `CC(C)C[C@@H](CNC(=O)N1CCC[C@H]1C(N)=O)NC(=O)NC[C@H](CC(C)C)NC(=O)[C@H](C)NC(=O)[C@H](Cc1c[nH]c2ccccc12)NC(=O)[C@H](Cc1ccc(O)cc1)NC(=O)[C@H](CCC(=O)O)NC(=O)[C@H](C)NC(=O)[C@H](Cc1ccccc1)NC(=O)[C@H](CO)NC(=O)[C@@H](N)[C@@H](C)O` [Compound 4] (H-TSFAEYWA-X4), on p53‐hDMX interaction, the midpoint of inhibition, the IC50, lay at 115 ± 5 nM and the inhibition at 0.1 µM was 46%. In addition, at p53‐hDM2 interaction, inhibition was half-maximal at 6.13 ± 0.08 nM (IC50) and the inhibition at 0.1 µM turned out to be 99%.
On to `CC(=O)N[C@@H](CCCCN)C(=O)N[C@H](C(=O)N[C@@H](Cc1ccccc1)C(=O)N[C@H]1CSCCCCCCS[C@H]2C[C@@H](C(N)=O)N(C2)C(=O)NC[C@H](CC(C)C)NC(=O)NC[C@H](CC(C)C)NC(=O)[C@H](C)NC(=O)[C@H](Cc2c[nH]c3ccccc23)NC(=O)[C@H](Cc2ccc(O)cc2)NC(=O)[C@H](CCC(=O)O)NC1=O)[C@@H](C)O` [Compound 10 a] (Ac-KTFCEYWA; linker 4-C via X1), for which the “p53 protein levels (western blot)” value in the test with p53wt HCT116 cells is on record as “dose‐dependent increase of p53 levels”. The half-inhibitory concentration (IC50) against p53‐hDMX interaction came out at 63 ± 12 nM; on p53‐hDM2 interaction it was 3 ± 0.1 nM. In addition, in the test on HCT116 cells [1], the “viability of p53wt HCT116 cells (in words)” value was “effective in reducing the viability of p53wt HCT116 cells in a concentration‐dependent manner”. In addition, in the test on HCT116 cells [2], the “mRNA of target genes p21 and hDM2 (RT-qPCR)” value was “dose‐dependent induction of mRNA of target genes p21 and hDM2”.
Regarding `CC(C)C[C@H]1CNC(=O)N2C[C@H](C[C@H]2C(N)=O)SCCCCCCSC[C@H](NC(=O)[C@H](Cc2ccccc2)NC(=O)[C@H](CO)NC(=O)[C@@H](N)[C@@H](C)O)C(=O)N[C@@H](CCC(=O)O)C(=O)N[C@@H](Cc2ccc(O)cc2)C(=O)N[C@@H](Cc2c[nH]c3ccccc23)C(=O)N[C@@H](C)C(=O)N[C@@H](CC(C)C)CNC(=O)N1` [Compound 8 a] (H-TSFCEYWA; linker 4-C via X1), the IC50 stood at 75 ± 4 nM at p53‐hDMX interaction and 1.91 ± 0.05 nM against p53‐hDM2 interaction. Moreover, the inhibition at 0.1 µM amounted to 66% on p53‐hDMX interaction and 99% at p53‐hDM2 interaction.
For `CC(C)C[C@@H](CNC(=O)N[C@@H](C)CNC(=O)N1CCC[C@H]1C(N)=O)NC(=O)[C@H](C)NC(=O)[C@H](Cc1c[nH]c2ccccc12)NC(=O)[C@H](Cc1ccc(O)cc1)NC(=O)[C@H](CCC(=O)O)NC(=O)[C@H](C)NC(=O)[C@H](Cc1ccccc1)NC(=O)[C@H](CO)NC(=O)[C@@H](N)[C@@H](C)O` [Compound 3] (H-TSFAEYWA-X2), at p53‐hDMX interaction, half-maximal inhibition (IC50) was put at 247 ± 42 nM and the inhibition at 0.1 µM turned out to be 19%. On p53‐hDM2 interaction, half-maximal inhibition (IC50) was put at 54 ± 17 nM and the inhibition at 0.1 µM was 43%.
